Laboratory results: ChEMBL document CHEMBL3098122, “Synthesis, biological activity and structure-activity relationships of new benzoic acid-based protein tyrosine phosphatase inhibitors endowed with insulinomimetic effects in mouse C2C12 skeletal muscle cells” (Eur J Med Chem, 2014)
Calls of active or inactive are those of the source. No cut-off for these calls is given here.

Experiments:
[1] = target: T1, Low molecular weight phosphotyrosine protein phosphatase (Homo sapiens, UniProt P24666); test: Inhibition of human recombinant LMW-PTP IF2 expressed in Escherichia coli TB1 using p-nitrophenylphosphate as substrate
T1 sequence (P24666 whole entry): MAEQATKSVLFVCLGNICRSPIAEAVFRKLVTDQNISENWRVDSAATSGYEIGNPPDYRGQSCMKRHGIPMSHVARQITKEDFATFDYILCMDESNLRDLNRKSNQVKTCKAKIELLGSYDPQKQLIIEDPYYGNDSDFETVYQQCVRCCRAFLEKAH

[2] = target: T2, Tyrosine-protein phosphatase non-receptor type 2 (Homo sapiens, UniProt P17706); test: Inhibition of TC-PTP (unknown origin) purchased from New England Biolabs using p-nitrophenylphosphate as substrate
T2 sequence (P17706 whole entry): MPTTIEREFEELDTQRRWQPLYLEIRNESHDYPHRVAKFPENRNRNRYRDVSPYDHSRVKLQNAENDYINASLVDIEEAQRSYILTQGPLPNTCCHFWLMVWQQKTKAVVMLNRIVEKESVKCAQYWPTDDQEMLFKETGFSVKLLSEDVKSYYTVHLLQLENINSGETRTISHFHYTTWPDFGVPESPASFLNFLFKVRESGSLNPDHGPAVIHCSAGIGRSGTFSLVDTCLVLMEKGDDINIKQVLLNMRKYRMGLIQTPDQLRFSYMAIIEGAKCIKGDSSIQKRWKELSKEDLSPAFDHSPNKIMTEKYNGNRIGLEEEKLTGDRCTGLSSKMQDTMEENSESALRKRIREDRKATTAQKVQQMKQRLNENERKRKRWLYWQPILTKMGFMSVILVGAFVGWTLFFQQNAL

Homo sapiens [3] = organism: Homo sapiens; test: Selectivity ratio of IC50 for human recombinant LMW-PTP IF2 to IC50 for human recombinant LMW-PTP IF1
[4] = Cytotoxicity against mouse C2C12 cells expressing PTP1B, TC-PTP, LMW-PTP and insulin receptor assessed as cell viability after 2 hrs by MTT assay; assay type: cell-based; parameters: concentration or dose not given beside the values; settings: read-out: Activity
Procedure, shortened: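 C2C12 myoblasts differentiated 4 days in DMEM with 2% horse serum, serum-starved 20 h; myotubes then given MTT (0.5 mg/ml final) for 2 h at 37 °C, lysed in DMSO, formazan read at 570 nm; three replicates relative to control.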

Homo sapiens [5] = organism: Homo sapiens; test: Selectivity ratio of IC50 for human recombinant LMW-PTP IF2 to IC50 for human recombinant PTP1B
[6] = target: T3, Tyrosine-protein phosphatase non-receptor type 1 (Homo sapiens, UniProt P18031); test: Mixed type inhibition of human recombinant PTP1B expressed in Escherichia coli TB1 using p-nitrophenylphosphate as substrate by Double reciprocal plot analysis
T3 sequence (P18031 whole entry): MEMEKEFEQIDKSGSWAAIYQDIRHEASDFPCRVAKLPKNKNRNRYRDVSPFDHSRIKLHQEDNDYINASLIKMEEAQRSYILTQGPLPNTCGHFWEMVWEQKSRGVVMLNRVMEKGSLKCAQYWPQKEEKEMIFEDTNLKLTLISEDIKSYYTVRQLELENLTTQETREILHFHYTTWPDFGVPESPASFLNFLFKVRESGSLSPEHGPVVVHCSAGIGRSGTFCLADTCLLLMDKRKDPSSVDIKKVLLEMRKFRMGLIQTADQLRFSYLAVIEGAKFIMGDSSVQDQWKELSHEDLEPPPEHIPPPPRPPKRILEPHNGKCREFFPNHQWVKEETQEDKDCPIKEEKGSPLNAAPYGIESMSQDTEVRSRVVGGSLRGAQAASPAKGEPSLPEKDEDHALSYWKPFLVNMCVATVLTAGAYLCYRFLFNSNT
Procedure, shortened: (§1)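 PTP1B (human, GST fusion from pGEX-2T in E. coli TB1, thrombin-cleaved, gel-filtered) assayed at 37 °C, pH 7.0 β,β-dimethylglutarate buffer with 1 mM EDTA and 5 mM DTT, p-nitrophenylphosphate at seven final concentrations (0.5–25 mM) with increasing inhibitor; KOH-stopped, A400. Inhibition type from double reciprocal plots; Ki from apparent Km vs inhibitor concentration; triplicate initial rates.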

[7] = target: T4, Tyrosine-protein phosphatase non-receptor type 1 (Homo sapiens) (UniProt P18031); test: Reversible inhibition of human recombinant PTP1B expressed in Escherichia coli TB1 using p-nitrophenylphosphate as substrate assessed as residual activity at 25 times IC50 after 1 hr measured after 400 fold dilution
T4 sequence (whole entry): T3 sequence (P18031 whole entry)
Procedure, shortened: (§2)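 Reversibility: PTP1B preincubated 1 h at 37 °C with at least 25-fold […], DMSO in controls; mixture then diluted 400-fold in assay buffer and residual activity measured on p-nitrophenylphosphate; three replicates, mean ± SE.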

Homo sapiens [8] = organism: Homo sapiens; test: Selectivity ratio of IC50 for TC-PTP (unknown origin) to IC50 for human recombinant PTP1B
Procedure, shortened: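 Commercial T-cell PTP assayed on p-nitrophenylphosphate at 37 °C, pH 7.0 β,β-dimethylglutarate buffer with 1 mM EDTA and 5 mM DTT; stopped with 1 M KOH, absorbance at 400 nm; IC50 from ratio of activity with and without inhibitor versus inhibitor concentration. Ratio lines pair this with recombinant human PTP1B measured the same way.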

[9] = target: T1, Low molecular weight phosphotyrosine protein phosphatase; test: Inhibition of human recombinant LMW-PTP IF1 expressed in Escherichia coli TB1 using p-nitrophenylphosphate as substrate
Homo sapiens [10] = organism: Homo sapiens; test: Selectivity ratio of IC50 for human recombinant LMW-PTP IF1 to IC50 for human recombinant PTP1B
[11] = target: T3, Tyrosine-protein phosphatase non-receptor type 1; test: Inhibition of human recombinant PTP1B expressed in Escherichia coli TB1 using p-nitrophenylphosphate as substrate
[12] = target: T5, Tyrosine-protein phosphatase non-receptor type 1 (Mus musculus) (UniProt P35821); test: Inhibition of PTP1B in mouse C2C12 cells assessed as increase of insulin receptor beta phosphorylation at 25 uM after 90 mins; assay type: cell-based
T5 sequence (whole entry): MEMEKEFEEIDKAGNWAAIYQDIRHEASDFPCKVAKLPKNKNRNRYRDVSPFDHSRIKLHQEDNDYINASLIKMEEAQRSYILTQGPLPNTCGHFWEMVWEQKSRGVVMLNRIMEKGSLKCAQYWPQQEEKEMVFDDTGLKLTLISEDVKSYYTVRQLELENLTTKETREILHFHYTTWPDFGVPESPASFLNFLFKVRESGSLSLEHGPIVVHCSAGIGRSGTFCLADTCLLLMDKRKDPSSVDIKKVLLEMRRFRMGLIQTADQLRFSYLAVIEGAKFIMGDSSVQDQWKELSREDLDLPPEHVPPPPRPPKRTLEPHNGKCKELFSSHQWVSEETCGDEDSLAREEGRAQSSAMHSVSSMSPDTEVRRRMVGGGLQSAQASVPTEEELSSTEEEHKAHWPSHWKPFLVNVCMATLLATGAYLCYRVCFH
Procedure, shortened: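 Differentiated, 20 h serum-starved C2C12 myotubes exposed to 25 µM compound (DMSO 1.2% final) for 90 min at 37 °C, insulin 10 nM 30 min as positive control; lysates run on SDS-PAGE, Western blot for phospho-insulin receptor β with actin loading control, densitometry; three replicates, p<0.05 versus control.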

[13] = target: T4, Tyrosine-protein phosphatase non-receptor type 1 (Homo sapiens); test: Partial reversible inhibition of human recombinant PTP1B expressed in Escherichia coli TB1 using p-nitrophenylphosphate as substrate assessed as residual activity at 25 times IC50 after 1 hr measured after 400 fold dilution; procedure, shortened: as §2
[14] = target: T5, Tyrosine-protein phosphatase non-receptor type 1 (Mus musculus); test: Inhibition of PTP1B in mouse C2C12 cells assessed as increase of 2-deoxy-D-1,2-[3H]-glucose at 25 uM after 90 mins by beta-scintillation counting; assay type: cell-based
Procedure, shortened: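 Serum-starved differentiated C2C12 myotubes treated 90 min with 25 µM compound (1.2% DMSO) or 30 min with 10 nM insulin, then 0.1 µCi 2-deoxy-D-[1,2-3H]glucose in Ringer-Hepes for 15 min at 37 °C; cold PBS wash, 0.2 M NaOH lysis, scintillation counting normalized to Bradford protein; three replicates.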

[15] = target: T3, Tyrosine-protein phosphatase non-receptor type 1; test: Competitive inhibition of human recombinant PTP1B expressed in Escherichia coli TB1 using p-nitrophenylphosphate as substrate by Double reciprocal plot analysis; procedure, shortened: as §1

Compound	IC50 [1] [µM]	IC50 [2] [µM]	Ratio IC50 (Homo sapiens [3])	viability at 2 h [4] [%]	Ratio IC50 (Homo sapiens [5])	Ki [6] [µM]	Activity [7] [%]	Ratio IC50 (Homo sapiens [8])	IC50 [9] [µM]	Ratio IC50 (Homo sapiens [10])	IC50 [11] [µM]	inhibition [12]	Activity [13] [%]	inhibition [14]	Ki [15] [µM]
O=C(O)c1ccc(CN2C(=O)S/C(=C\c3ccc(OCCc4ccccc4)cc3)C2=O)cc1	> 50	5.9	> 2	≥ 80	> 2	2.3	80	2	20.1	> 2	2.6	–	–	–	–
O=C(O)c1ccc(CN2C(=O)/C(=C/c3ccc(OCc4ccccc4)c(F)c3)S/C2=N\c2ccccc2)cc1	15.5	0.8	> 2	≥ 80	> 2	–	–	–	3.3	> 2	2.2	Active	50	Active	–
COc1cc(/C=C2\SC(=O)N(Cc3ccc(C(=O)O)cc3)C2=O)ccc1OCc1ccccc1	> 50	3.5	> 2	≥ 80	> 2	–	80	–	10.3	> 2	4.6	Active	–	–	–
O=C(O)c1ccc(CN2C(=O)S/C(=C\c3cccc(OCCc4ccccc4)c3)C2=O)cc1	> 50	7.3	> 2	60	> 2	–	80	–	20.1	> 2	9.5	–	–	Active	–
O=C(O)c1ccc(CN2C(=O)/C(=C/c3ccc(OCCc4ccccc4)cc3)S/C2=N\c2ccccc2)cc1	8.9	0.7	> 2	≥ 80	> 2	0.5	–	–	4	> 2	1.5	Active	50	–	–
COc1ccc(/C=C2\S/C(=N\c3ccccc3)N(Cc3ccc(C(=O)O)cc3)C2=O)cc1OCc1ccccc1	> 50	4	> 2	≥ 80	> 2	–	–	–	9.1	> 2	3.9	–	50	–	–
COc1ccc(/C=C2\SC(=O)N(Cc3ccc(C(=O)O)cc3)C2=O)cc1OCCc1ccccc1	> 50	16.9	> 2	≥ 80	–	–	80	–	> 50	–	24.6	Active	–	–	–
COc1ccc(/C=C2\S/C(=N\c3ccccc3)N(Cc3ccc(C(=O)O)cc3)C2=O)cc1OCCc1ccccc1	> 50	4.3	> 2	≥ 80	> 2	–	80	2	17.2	> 2	1.7	Active	–	–	1.5
O=C(O)c1ccc(CN2C(=O)/C(=C/c3cccc(OCCc4ccccc4)c3)S/C2=N\c2ccccc2)cc1	26.8	1.9	> 2	≥ 80	> 2	–	–	–	10.9	> 2	4.6	–	50	inactive	–
O=C(O)c1ccc(CN2C(=O)S/C(=C\c3ccc(OCc4ccccc4)c(F)c3)C2=O)cc1	> 50	10.8	> 2	≥ 80	> 2	–	80	–	34.3	> 2	7.5	Active	–	–	–
COc1ccc(/C=C2\SC(=O)N(Cc3ccc(C(=O)O)cc3)C2=O)cc1OCc1ccccc1	> 50	12.7	> 2	≥ 80	> 2	–	80	2	22.3	> 2	4	Active	–	–	–
COc1cc(/C=C2\S/C(=N\c3ccccc3)N(Cc3ccc(C(=O)O)cc3)C2=O)ccc1OCc1ccccc1	10	5.1	> 2	≥ 80	> 2	–	80	2	4.5	> 2	1.6	–	–	inactive	–
COc1cc(/C=C2\S/C(=N\c3ccccc3)N(Cc3ccc(C(=O)O)cc3)C2=O)ccc1OCCc1ccccc1	19.7	3.4	> 2	≥ 80	> 2	1.5	80	–	10.7	> 2	2.8	Active	–	–	–
